# Reference: ChEMBL document CHEMBL1221355, “Substituted biaryl pyrazoles as sodium channel blockers” (Bioorg Med Chem Lett, 2010)
# pIC50, pKi: −log10 of the molar value.
# Tests used:
# [1] = target: T1, Sodium channel protein type 9 subunit alpha (Homo sapiens, UniProt Q15858); assay: Inhibition of human Nav 1.7 channel by voltage-ion-probe-reader
# Method in brief: (§1)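 Functional membrane-potential FRET assay on voltage-gated hNav1.7, read on a voltage-ion-probe reader (VIPR). Results given as IC50 or as percent inhibition at 10 μM.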
# Target sequence in this assay (Q15858 whole entry): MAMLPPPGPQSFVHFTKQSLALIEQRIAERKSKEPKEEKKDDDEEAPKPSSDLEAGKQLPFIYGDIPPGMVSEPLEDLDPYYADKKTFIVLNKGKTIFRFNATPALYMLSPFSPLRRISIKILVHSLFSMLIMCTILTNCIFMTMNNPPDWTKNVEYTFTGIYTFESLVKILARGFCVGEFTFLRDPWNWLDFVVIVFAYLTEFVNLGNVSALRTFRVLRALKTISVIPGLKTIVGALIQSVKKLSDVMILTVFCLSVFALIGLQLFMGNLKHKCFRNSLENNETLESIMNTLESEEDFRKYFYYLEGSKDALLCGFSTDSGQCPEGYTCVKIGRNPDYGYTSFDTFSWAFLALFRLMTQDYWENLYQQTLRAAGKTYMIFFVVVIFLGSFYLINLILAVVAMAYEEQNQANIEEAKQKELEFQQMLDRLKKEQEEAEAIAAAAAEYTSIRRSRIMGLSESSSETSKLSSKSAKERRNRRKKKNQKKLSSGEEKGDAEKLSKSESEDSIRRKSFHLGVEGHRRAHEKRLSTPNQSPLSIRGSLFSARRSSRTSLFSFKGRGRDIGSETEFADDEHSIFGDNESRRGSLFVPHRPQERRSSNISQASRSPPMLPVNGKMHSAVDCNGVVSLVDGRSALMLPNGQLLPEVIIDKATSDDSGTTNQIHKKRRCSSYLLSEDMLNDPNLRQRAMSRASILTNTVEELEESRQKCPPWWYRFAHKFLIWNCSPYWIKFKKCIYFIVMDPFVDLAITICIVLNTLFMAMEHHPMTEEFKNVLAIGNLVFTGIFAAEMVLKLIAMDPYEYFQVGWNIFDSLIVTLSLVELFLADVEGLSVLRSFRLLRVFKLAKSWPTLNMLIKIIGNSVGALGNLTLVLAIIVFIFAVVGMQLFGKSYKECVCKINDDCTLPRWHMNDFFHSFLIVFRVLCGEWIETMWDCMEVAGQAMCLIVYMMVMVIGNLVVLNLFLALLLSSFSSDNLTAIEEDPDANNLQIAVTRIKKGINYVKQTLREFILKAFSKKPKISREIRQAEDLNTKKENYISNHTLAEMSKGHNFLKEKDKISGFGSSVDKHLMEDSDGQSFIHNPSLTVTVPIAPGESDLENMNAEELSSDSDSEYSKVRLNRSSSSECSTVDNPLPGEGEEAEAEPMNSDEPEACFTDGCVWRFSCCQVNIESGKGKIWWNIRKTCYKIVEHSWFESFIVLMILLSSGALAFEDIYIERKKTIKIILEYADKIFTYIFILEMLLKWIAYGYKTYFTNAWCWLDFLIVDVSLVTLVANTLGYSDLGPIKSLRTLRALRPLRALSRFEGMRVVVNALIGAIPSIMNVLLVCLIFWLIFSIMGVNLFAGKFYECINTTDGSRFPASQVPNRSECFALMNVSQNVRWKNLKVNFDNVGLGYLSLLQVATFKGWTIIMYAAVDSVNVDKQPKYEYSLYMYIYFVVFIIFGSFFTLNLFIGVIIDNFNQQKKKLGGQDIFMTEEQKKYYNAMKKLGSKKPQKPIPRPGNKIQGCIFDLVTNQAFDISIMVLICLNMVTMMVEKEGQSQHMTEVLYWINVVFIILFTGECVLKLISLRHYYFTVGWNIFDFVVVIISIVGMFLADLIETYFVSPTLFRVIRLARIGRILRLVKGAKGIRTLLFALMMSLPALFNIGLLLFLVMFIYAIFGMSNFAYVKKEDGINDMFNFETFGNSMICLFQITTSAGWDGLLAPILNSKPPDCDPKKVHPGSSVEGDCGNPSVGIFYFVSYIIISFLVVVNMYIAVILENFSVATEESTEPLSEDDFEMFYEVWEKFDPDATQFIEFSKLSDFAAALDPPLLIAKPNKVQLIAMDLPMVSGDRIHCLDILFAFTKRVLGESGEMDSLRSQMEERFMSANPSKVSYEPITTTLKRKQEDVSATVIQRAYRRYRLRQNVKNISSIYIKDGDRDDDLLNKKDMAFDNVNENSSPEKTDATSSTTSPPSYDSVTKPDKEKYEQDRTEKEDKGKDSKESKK
# [2] = target: T1, Sodium channel protein type 9 subunit alpha; assay: Inhibition of human Nav 1.7 channel by electrophysiology
# Target sequence in this assay (Q15858 whole entry): as above
# hERG (KCNH2) = hERG (KCNH2) (Homo sapiens, UniProt Q12809); assay: Displacement of [35S][…] from human ERG channel at 10 uM
# Method in brief: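 hERG binding assay measuring displacement of 35S-labeled MK-0499, a known hERG blocker. Test compound at 10 μM; result expressed as percent inhibition of binding.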
# Rattus norvegicus [3] = assay: Antiallodynic activity in rat spinal nerve ligation model of neuropathic pain assessed as reversal of allodynia at 10 mg/kg, po after 2 hrs; type: functional
# Method in brief: (§2)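 Rat spinal nerve ligation (Chung) neuropathic pain model; compound given orally as a single dose (10 or 30 mg/kg). Allodynia reversal read at 2 h and 4 h after dosing, expressed as percent reversal.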
# Rattus norvegicus [4] = assay: Antiallodynic activity in rat spinal nerve ligation model of neuropathic pain assessed as reversal of allodynia at 10 mg/kg, po after 4 hrs; type: functional; method in brief: as §2
# Cytochrome P450 2D6 = Cytochrome P450 2D6 (Homo sapiens, UniProt P10635); assay: Inhibition of CYP2D6; type: ADME
# Cytochrome P450 3A4 = Cytochrome P450 3A4 (Homo sapiens, UniProt P08684); assay: Inhibition of CYP3A4; type: ADME
# Cytochrome P450 2C9 = Cytochrome P450 2C9 (Homo sapiens, UniProt P11712); assay: Inhibition of CYP2C9; type: ADME
# [5] = Clearance in rat plasma at 1 mg/kg, ip; type: ADME, organism-based; set-up: dose 1 mg/kg, route intraperitoneal
# Rattus norvegicus [6] = assay: Antiallodynic activity in rat spinal nerve ligation model of neuropathic pain assessed as reversal of allodynia at 30 mg/kg, po after 4 hrs; type: functional; method in brief: as §2
# Liver = assay: Metabolic stability in dog liver microsomes after 60 mins; type: functional; conditions: Canis lupus familiaris, Microsome
# Method in brief: (§3)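 Compound incubated for 60 min with liver microsomal preparations. Conversion to the carboxylic acid metabolite formed by carboxamide hydrolysis was followed.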
# Rattus norvegicus [7] = assay: Antiallodynic activity in rat spinal nerve ligation model of neuropathic pain assessed as reversal of mechanical allodynia at 3 mg/kg, po bid for 2 days measured after 2 hrs post final dose; type: functional
# Method in brief: (§4)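 Rat spinal nerve ligation (Chung) model; oral dosing at 3 mg/kg bid for 2 days. Reversal of mechanical allodynia read at 2 h and 4 h, expressed as percent reversal; significance given as p values.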
# [8] = Half life in rat; type: ADME, organism-based; conditions: in vivo
# [9] = Oral bioavailability dog; type: ADME, organism-based, Canis lupus familiaris; conditions: in vivo
# Liver microsomes [10] = assay: Metabolic stability in human liver microsomes after 60 mins; type: functional; conditions: Microsome; method in brief: as §3
# Rattus norvegicus [11] = assay: Neurotoxicity in rat assessed as effect on motor coordination by measuring reduced latency at 30 mg/kg, po by rotarod test; type: toxicity, organism-based; set-up: dose 30 mg/kg, route oral; conditions: in vivo
# Method in brief: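 Rat rotarod test of motor coordination after oral dosing (30 or 100 mg/kg). Read-out is latency on the rotarod.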
# Rattus norvegicus [12] = assay: Antiallodynic activity in rat spinal nerve ligation model of neuropathic pain assessed as reversal of mechanical allodynia at 3 mg/kg, po bid for 2 days measured after 4 hrs post final dose; type: functional; method in brief: as §4
# [13] = Volume of distribution in rat; type: ADME, organism-based; conditions: in vivo
# Rattus norvegicus [14] = species on record: Rattus norvegicus; assay: Plasma clearance in rat; type: ADME, organism-based; conditions: in vivo
# [15] = Half life in dog; type: ADME, organism-based, Canis lupus familiaris; conditions: in vivo
# [16] = Volume of distribution in dog; type: ADME, organism-based, Canis lupus familiaris; conditions: in vivo
# Mus musculus = assay: Anticonvulsant activity in mouse assessed as protection against maximal electric shock-induced tonic seizures at 10 mg/kg, po after 4 hrs; type: functional
# Method in brief: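 Mouse maximal electroshock (MES) seizure model. Oral dose 10 mg/kg, given 4 h before the shock. Read-out is protection from tonic seizures, expressed as percent.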
# Liver microsomes [17] = assay: Metabolic stability in rat liver microsomes after 60 mins; type: functional; conditions: Microsome; method in brief: as §3
# [18] = target: T2, Nuclear receptor subfamily 1 group I member 2 (Homo sapiens, UniProt O75469); assay: Induction of human PXR by induction assay
# T2 sequence (O75469 whole entry): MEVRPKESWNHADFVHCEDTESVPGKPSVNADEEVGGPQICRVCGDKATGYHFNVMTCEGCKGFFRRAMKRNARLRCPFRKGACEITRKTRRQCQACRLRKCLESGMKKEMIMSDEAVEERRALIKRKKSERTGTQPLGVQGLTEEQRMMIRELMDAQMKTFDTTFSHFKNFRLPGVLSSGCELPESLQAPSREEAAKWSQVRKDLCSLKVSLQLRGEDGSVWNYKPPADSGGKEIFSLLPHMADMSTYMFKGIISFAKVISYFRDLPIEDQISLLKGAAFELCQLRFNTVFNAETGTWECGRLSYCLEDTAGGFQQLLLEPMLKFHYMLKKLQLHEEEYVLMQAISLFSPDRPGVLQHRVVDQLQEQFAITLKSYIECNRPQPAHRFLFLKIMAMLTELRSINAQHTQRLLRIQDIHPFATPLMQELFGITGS
# Canis familiaris = species on record: Canis familiaris; assay: Plasma clearance in dog; type: ADME, organism-based, Canis lupus familiaris; conditions: in vivo
# Macaca mulatta = species on record: Macaca mulatta; assay: Metabolic stability in monkey liver microsomes after 60 mins; type: functional; conditions: Microsome; method in brief: as §3
# [19] = Oral bioavailability in rat; type: ADME, organism-based; conditions: in vivo
# Rattus norvegicus [20] = assay: Antiallodynic activity in rat spinal nerve ligation model of neuropathic pain assessed as reversal of allodynia at 30 mg/kg, po after 2 hrs; type: functional; method in brief: as §2
# [21] = target: T1, Sodium channel protein type 9 subunit alpha; assay: Inhibition of human Nav 1.7 channel at 10 uM by voltage-ion-probe-reader; method in brief: as §1
# Target sequence in this assay (Q15858 whole entry, looked up): as the sequence (Q15858 whole entry) above
# Chain of hERG (KCNH2) (Q12809 whole entry): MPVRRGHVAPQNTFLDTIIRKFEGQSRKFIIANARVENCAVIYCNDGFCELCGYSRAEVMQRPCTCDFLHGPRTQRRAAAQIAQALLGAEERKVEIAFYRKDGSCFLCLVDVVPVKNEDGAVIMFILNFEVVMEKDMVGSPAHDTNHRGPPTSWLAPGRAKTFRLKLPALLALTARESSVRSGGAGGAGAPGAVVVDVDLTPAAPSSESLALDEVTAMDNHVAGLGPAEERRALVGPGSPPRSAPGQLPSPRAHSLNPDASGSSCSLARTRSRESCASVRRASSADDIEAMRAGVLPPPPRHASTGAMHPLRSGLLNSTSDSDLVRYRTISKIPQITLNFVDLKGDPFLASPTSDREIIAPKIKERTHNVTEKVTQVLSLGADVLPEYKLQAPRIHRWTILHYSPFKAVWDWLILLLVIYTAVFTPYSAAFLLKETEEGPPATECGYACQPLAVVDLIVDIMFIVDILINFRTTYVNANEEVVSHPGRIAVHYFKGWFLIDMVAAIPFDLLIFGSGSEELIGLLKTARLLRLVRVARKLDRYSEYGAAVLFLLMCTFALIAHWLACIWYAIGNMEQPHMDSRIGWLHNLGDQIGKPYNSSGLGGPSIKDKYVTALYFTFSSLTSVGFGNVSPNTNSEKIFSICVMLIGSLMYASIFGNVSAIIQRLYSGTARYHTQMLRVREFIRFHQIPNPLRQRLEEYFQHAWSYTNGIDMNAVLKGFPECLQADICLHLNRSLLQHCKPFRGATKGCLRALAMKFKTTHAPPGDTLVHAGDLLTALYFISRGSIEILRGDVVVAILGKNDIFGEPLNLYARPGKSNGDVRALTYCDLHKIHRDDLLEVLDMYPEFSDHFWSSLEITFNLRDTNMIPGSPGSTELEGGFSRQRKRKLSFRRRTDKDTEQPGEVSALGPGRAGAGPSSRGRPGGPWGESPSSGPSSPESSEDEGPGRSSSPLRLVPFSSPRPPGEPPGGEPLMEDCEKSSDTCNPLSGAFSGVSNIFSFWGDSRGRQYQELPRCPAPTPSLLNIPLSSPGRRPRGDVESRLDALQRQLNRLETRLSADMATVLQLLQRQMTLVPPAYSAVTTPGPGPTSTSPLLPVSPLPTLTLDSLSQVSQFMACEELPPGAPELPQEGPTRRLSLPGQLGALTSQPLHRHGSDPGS
# Chain of Cytochrome P450 2D6 (P10635 whole entry): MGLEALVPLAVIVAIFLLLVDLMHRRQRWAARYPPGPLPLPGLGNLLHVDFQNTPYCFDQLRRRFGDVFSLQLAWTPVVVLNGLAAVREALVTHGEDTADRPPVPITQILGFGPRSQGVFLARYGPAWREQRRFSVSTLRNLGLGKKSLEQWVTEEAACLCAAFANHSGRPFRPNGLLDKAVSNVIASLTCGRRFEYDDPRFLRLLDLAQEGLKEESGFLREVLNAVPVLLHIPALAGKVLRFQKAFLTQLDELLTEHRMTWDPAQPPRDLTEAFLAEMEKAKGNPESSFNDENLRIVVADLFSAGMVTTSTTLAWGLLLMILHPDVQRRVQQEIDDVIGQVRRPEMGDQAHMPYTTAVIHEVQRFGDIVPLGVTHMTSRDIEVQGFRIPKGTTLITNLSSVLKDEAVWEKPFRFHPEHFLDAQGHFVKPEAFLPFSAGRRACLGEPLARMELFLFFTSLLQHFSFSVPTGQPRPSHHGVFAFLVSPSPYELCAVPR
# Chain of Cytochrome P450 3A4 (P08684 whole entry): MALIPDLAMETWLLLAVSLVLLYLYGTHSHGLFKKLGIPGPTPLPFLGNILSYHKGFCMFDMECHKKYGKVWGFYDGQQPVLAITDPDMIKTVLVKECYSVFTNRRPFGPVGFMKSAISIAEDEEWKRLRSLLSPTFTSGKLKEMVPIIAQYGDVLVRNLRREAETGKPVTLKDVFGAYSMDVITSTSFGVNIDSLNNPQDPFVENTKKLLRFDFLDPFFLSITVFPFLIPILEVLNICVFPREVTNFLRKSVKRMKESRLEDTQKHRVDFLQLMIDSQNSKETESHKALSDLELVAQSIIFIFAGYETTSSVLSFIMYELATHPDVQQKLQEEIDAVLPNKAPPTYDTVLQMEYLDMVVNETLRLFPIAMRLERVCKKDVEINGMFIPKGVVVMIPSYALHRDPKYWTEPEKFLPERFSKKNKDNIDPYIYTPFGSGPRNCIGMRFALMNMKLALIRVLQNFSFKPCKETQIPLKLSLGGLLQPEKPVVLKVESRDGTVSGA
# Chain of Cytochrome P450 2C9 (P11712 whole entry): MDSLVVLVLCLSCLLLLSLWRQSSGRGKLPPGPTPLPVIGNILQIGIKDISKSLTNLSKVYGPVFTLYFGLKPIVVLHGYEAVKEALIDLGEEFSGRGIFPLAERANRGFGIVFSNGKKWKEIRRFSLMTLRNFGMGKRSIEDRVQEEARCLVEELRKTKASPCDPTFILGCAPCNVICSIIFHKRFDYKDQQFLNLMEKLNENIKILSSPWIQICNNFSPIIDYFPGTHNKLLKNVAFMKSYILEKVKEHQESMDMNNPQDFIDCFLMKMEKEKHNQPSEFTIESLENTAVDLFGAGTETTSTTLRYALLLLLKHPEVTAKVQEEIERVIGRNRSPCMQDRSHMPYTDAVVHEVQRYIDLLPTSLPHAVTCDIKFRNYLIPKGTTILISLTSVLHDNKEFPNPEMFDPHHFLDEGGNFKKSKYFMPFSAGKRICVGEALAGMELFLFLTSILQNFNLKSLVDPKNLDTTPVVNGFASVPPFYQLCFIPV
smiles,measurement,setting,value
CC(C)(C)c1cc(C(N)=O)nn1-c1cccc(-c2ccccc2OC(F)(F)F)c1,pIC50,[1],5.86
NC(=O)c1nc(-c2cccc(-c3ccccc3OC(F)(F)F)c2)cs1,pKi,[2],7.82
Cc1cc(C(N)=O)nn1-c1cccc(-c2c(F)cccc2C(F)(F)F)c1,inhibition at 10 µM,hERG (KCNH2),74%
same,Activity,Rattus norvegicus [3],12%
same,Activity,Rattus norvegicus [4],2%
same,pIC50,[1],7.15
NC(=O)n1ccc(-c2ccc(Oc3ccc(Cl)cc3F)cc2)n1,pKi,[2],7.89
Cc1cc(C(N)=O)nn1-c1cccc(-c2ccccc2Cl)c1,inhibition at 10 µM,hERG (KCNH2),8%
same,pIC50,[1],6.13
Cc1cc(C(N)=O)nn1-c1cccc(-c2cc(F)ccc2C(F)(F)F)c1,inhibition at 10 µM,hERG (KCNH2),41%
same,pIC50,[1],6.39
Cc1cc(C(N)=O)nn1-c1ccc(F)c(-c2ccccc2OC(F)(F)F)c1,inhibition at 10 µM,hERG (KCNH2),66%
same,pIC50,[1],6.79
Cc1cc(C(N)=O)nn1-c1ccc(OC(F)(F)F)c(-c2ccccc2OC(F)(F)F)c1,inhibition at 10 µM,hERG (KCNH2),77%
same,pIC50,[1],6.43
Cc1cc(C(N)=O)nn1-c1cccc(-c2cccc(F)c2C(F)(F)F)c1,inhibition at 10 µM,hERG (KCNH2),73%
same,pIC50,[1],6.11
Cc1cc(C(N)=O)nn1-c1cc(-c2ccccc2OC(F)(F)F)ccc1F,inhibition at 10 µM,hERG (KCNH2),62%
same,Activity,Rattus norvegicus [3],17%
same,Activity,Rattus norvegicus [4],8%
same,pIC50,[1],6.65
Cc1cc(C(N)=O)nn1-c1cccc(-c2ccccc2OC(F)(F)F)c1,inhibition at 10 µM,hERG (KCNH2),6%
same,Activity,Rattus norvegicus [3],33%
same,Activity,Rattus norvegicus [4],11%
same,pIC50,[1],6.65
Cc1cc(C(N)=O)nn1-c1cccc(-c2ccccc2C(F)(F)F)c1,inhibition at 10 µM,hERG (KCNH2),68%
same,Activity,Rattus norvegicus [3],14%
same,Activity,Rattus norvegicus [4],19%
same,pIC50,[1],6.79
Cc1cc(C(N)=O)nn1-c1cccc(-c2c(C(F)(F)F)cccc2C(F)(F)F)c1,inhibition at 10 µM,hERG (KCNH2),67%
same,Activity,Rattus norvegicus [3],16%
same,Activity,Rattus norvegicus [4],6%
same,pIC50,[1],7.39
Cc1cc(C(N)=O)nn1-c1cccc(-c2ccccc2OCC(F)(F)C(F)(F)F)c1,inhibition at 10 µM,hERG (KCNH2),49%
same,Activity,Rattus norvegicus [3],15%
same,Activity,Rattus norvegicus [4],9%
same,pIC50,[1],6.89
Cc1cc(C(N)=O)nn1-c1cccc(-c2cc(C(F)(F)F)ccc2C(F)(F)F)c1,pIC50,Cytochrome P450 2D6,4.48
same,pIC50,Cytochrome P450 3A4,4.29
same,inhibition at 10 µM,hERG (KCNH2),51%
same,pIC50,Cytochrome P450 2C9,5.59
same,Activity,Rattus norvegicus [3],39%
same,Activity,Rattus norvegicus [4],35%
same,pIC50,[1],6.57
NC(=O)c1ccn(-c2cccc(-c3ccccc3OC(F)(F)F)c2)n1,inhibition at 10 µM,hERG (KCNH2),51%
same,pIC50,[1],7.19
NC(=O)c1cc(N)n(-c2cccc(-c3ccccc3OC(F)(F)F)c2)n1,inhibition at 10 µM,hERG (KCNH2),44%
same,pIC50,[1],6.95
Cc1cc(C(N)=O)nn1-c1cccc(-c2ccc(Cl)cc2C(F)(F)F)c1,inhibition at 10 µM,hERG (KCNH2),45%
same,Activity,Rattus norvegicus [3],8%
same,Activity,Rattus norvegicus [4],0%
same,pIC50,[1],6.61
Cc1cc(C(N)=O)nn1-c1cccc(-c2ccccc2Oc2ccccc2)c1,inhibition at 10 µM,hERG (KCNH2),13%
same,pIC50,[1],6.06
NC(=O)n1ccc(-c2cccc(-c3ccccc3Cl)c2)n1,CL/F,[5],123 mL/min/kg
same,pKi,[2],7.74
Cc1cc(C(N)=O)nn1-c1cccc(-c2ccc(C(F)(F)F)cc2C(F)(F)F)c1,Activity,Rattus norvegicus [6],55%
same,pIC50,Cytochrome P450 2D6,< 4.00
same,Stability,Liver,Stable
same,Activity,Rattus norvegicus [7],80%
same,pIC50,Cytochrome P450 3A4,< 4.00
same,half-life,[8],2 h
same,inhibition at 10 µM,hERG (KCNH2),53%
same,pIC50,Cytochrome P450 2C9,5.05
same,bioavailability,[9],50%
same,Stability,Liver microsomes [10],Stable
same,Activity,Rattus norvegicus [11],Not Active
same,Activity,Rattus norvegicus [12],87%
same,Vd,[13],3.1 L/kg
same,clearance,Rattus norvegicus [14],11 mL/min/kg
same,half-life,[15],1.4 h
same,Vd,[16],1.43 L/kg
same,Activity,Mus musculus,90%
same,Activity,Rattus norvegicus [3],35%
same,Stability,Liver microsomes [17],Unstable
same,Activity,Rattus norvegicus [4],32%
same,pIC50,[18],< 4.60
same,clearance,Canis familiaris,16 mL/min/kg
same,Stability,Macaca mulatta,Stable
same,bioavailability,[19],55%
same,pIC50,[1],6.37
same,Activity,Rattus norvegicus [20],69%
Cc1cc(C(N)=O)nn1-c1cccc(-c2cc(C(F)(F)F)cc(C(F)(F)F)c2)c1,inhibition,[21],17%
NC(=O)c1cc(-c2cccc(-c3ccccc3OC(F)(F)F)c2)n[nH]1,inhibition at 10 µM,hERG (KCNH2),94%
same,pIC50,[1],6.29
Cc1cc(C(N)=O)nn1-c1cccc(-c2ccccc2OCC(F)(F)F)c1,inhibition at 10 µM,hERG (KCNH2),43%
same,Activity,Rattus norvegicus [3],18%
same,Activity,Rattus norvegicus [4],4%
same,pIC50,[1],6.73
NC(=O)n1ccc(-c2ccc(-c3ccccc3Cl)cc2)n1,CL/F,[5],125 mL/min/kg
same,pKi,[2],6.95
